# Measurements: ChEMBL document CHEMBL1142124, “Antimicrobial prenylated anthracene derivatives from the leaves of Harungana madagascariensis” (2007)
# Activity calls are given as the source filed them. The calls are words filed in the database; no cut-off is given here.
# Tests used:
# [Chlorella] fusca [1] = Antimicrobial activity against Chlorella fusca at 1 ug/uL by agar diffusion assay; format: functional, organism-based; conditions: Scenedesmus fuscus
# Outline: (§1)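 Filter-disk agar diffusion. 50 µL of test solution is applied to a sterile 9 mm disk, and the disk is air-dried. Disks sit on an agar medium suited to each organism, and the plate is sprayed with a suspension of that organism. Incubation is at 28 °C overnight. The radius of the inhibition zone is read in mm.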
# [Chlorella] fusca [2] = Antimicrobial activity against Chlorella fusca at 5 ug/uL by agar diffusion assay; format: functional, Scenedesmus fuscus; conditions: for Activity: Scenedesmus fuscus; outline: as §1
# Priestia megaterium [3] = assay: Antibacterial activity against Bacillus megaterium at 5 ug/uL by agar diffusion assay; format: functional; outline: as §1
# Priestia megaterium [4] = assay: Antibacterial activity against Bacillus megaterium at 1 ug/uL by agar diffusion assay; format: functional; outline: as §1
# Microbotryum violaceum [5] = assay: Antimicrobial activity against Micobotryum violaceum at 5 ug/uL by agar diffusion assay; format: functional; outline: as §1
# Microbotryum violaceum [6] = assay: Antimicrobial activity against Micobotryum violaceum at 1 ug/uL by agar diffusion assay; format: functional, organism-based; outline: as §1
SMILES,Activity ([Chlorella] fusca [1]),inhibition zone (IZ) ([Chlorella] fusca [2]) [mm],inhibition zone (IZ) (Priestia megaterium [3]) [mm],inhibition zone (IZ) (Priestia megaterium [4]) [mm],inhibition zone (IZ) (Microbotryum violaceum [5]) [mm],Activity (Microbotryum violaceum [6]),Activity ([Chlorella] fusca [2]),Activity (Priestia megaterium [3]),Activity (Priestia megaterium [4]),Activity (Microbotryum violaceum [5])
O=c1c2cc(O)ccc2oc2cccc(O)c12,inactive,10,12,9,12,inactive,–,–,–,–
CC(C)=CCc1c(C)c(CC=C(C)C)c2c(c1O)C(=O)c1c(O)cc(O)c(CC=C(C)C)c1C2,inactive,–,–,–,–,inactive,inactive,inactive,inactive,inactive
CC(C)=CCc1c(C)cc(O)c2c(O)c3c(cc12)[C@]1(CC=C(C)C)C[C@H](O)C(C)(C)[C@@H](C3=O)C1=O [HARUNMADAGASCARIN D],inactive,–,10,–,–,inactive,inactive,–,inactive,inactive
CC(C)=CCc1c(C)c2c3c(c1O)C(=O)c1c(O)cc4c(c1[C@]31O[C@H](C2)C(C)(C)O1)C=CC(C)(C)O4,inactive,–,–,–,–,inactive,inactive,inactive,inactive,inactive
COC1c2c(CC=C(C)C)c(C)cc(O)c2C(=O)c2c(O)cc3c(c21)CC(C(C)(C)O)O3 (stereo not given) [KENGANTHRANOL C],inactive,–,10,6,–,inactive,inactive,–,–,inactive
